Assay results published in ChEMBL document CHEMBL1123501, “Inactivation of leukocyte elastase by aryl azolides and sulfonate salts. Structure-activity relationship studies” (J Med Chem, 1986).
Active and inactive are the calls of the source. The calls are words filed in the database; no cut-off is given here.

Target: T1, Neutrophil elastase (Homo sapiens) (UniProt P08246)
T1 sequence (whole entry): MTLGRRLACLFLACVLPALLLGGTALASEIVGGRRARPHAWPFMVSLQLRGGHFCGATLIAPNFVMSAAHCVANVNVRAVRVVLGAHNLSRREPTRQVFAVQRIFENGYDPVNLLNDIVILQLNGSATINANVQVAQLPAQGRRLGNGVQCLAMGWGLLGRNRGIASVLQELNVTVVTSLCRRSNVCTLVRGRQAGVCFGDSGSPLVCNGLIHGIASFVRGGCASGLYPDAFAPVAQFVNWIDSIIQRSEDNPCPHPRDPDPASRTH
Assay: Compound was evaluated for the inhibitory activity against human Leukocyte elastase; Inactive
How it was run: (§1)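 Human leukocyte elastase (enzyme stock 3.4 × 10⁻⁵ M in pH 5.5 acetate) incubated at 25 °C with inhibitor (DMSO stock 3.4 × 10⁻⁴ M) in Tris buffer pH 7.2. The inhibitor:enzyme ratio was 10–50. Aliquots taken over time were added to MeOSuc-Ala-Ala-Pro-Val-pNA (stock 3.15 × 10⁻² M). Residual activity was read at 410 nm for 2 min after 30 s, against a DMSO control.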

K obs / 1	SMILES
inactive	O=C(NCc1ccc(C(F)(F)F)cc1)n1ccnc1
inactive	O=C(Nc1cccc(C(F)(F)F)c1)n1ccnc1
inactive	O=C(NCc1cccc(F)c1)n1ccnc1
inactive	O=C(Nc1ccccc1C(F)(F)F)n1ccnc1
inactive	O=C(NCc1cccc(C(F)(F)F)c1)n1ccnc1
inactive	O=C(Nc1cccc(F)c1)n1ccnc1

Target: T1, Neutrophil elastase (Homo sapiens)
Assay: Inhibitory activity against human Leukocyte elastase; inactive (at 243-fold excess of inhibitor over enzyme)

K obs / 1	SMILES
inactive	O=C(Nc1cccc(C(F)(F)F)c1)S(=O)(=O)O
inactive	O=C(NCc1cccc(C(F)(F)F)c1)S(=O)(=O)O
inactive	O=C(Nc1ccc(C(F)(F)F)cc1)S(=O)(=O)O
inactive	O=C(Nc1ccccc1)S(=O)(=O)O
inactive	O=C(Nc1ccccc1C(F)(F)F)S(=O)(=O)O
inactive	O=C(Nc1cccc(F)c1)S(=O)(=O)O
inactive	O=C(Nc1cccc(Cl)c1)S(=O)(=O)O
inactive	O=C(NCc1cccc(F)c1)S(=O)(=O)O
inactive	O=C(Nc1ccc(Cl)cc1)S(=O)(=O)O

Target: T1, Neutrophil elastase (Homo sapiens)
Assay: Inhibitory activity against human Leukocyte elastase
How it was run: as §1

K obs / 1 [M⁻¹ s⁻¹]	SMILES
4	O=C(NCCc1ccccc1)S(=O)(=O)O
13	COC(=O)C(Cc1cccc(C(F)(F)F)c1)NC(=O)S(=O)(=O)O (racemic)
550	COC(=O)C(Cc1ccccc1)NC(=O)S(=O)(=O)O (racemic)
57	COC(=O)C(Cc1cccc(F)c1)NC(=O)S(=O)(=O)O (racemic)
38	O=C(NCCc1cccc(F)c1)n1ccnc1
18	O=C(NCCc1cccc(F)c1)S(=O)(=O)O

Second part, the compound before the results:

SMILES	K obs / 1 [M⁻¹ s⁻¹]
O=C(Nc1cn(-c2ccccc2)cn1)n1ccccc1=O	500
COC(=O)C(Cc1ccccc1)NC(=O)ON1C(=O)CCC1=O (centres undefined)	6640
O=C(NCCc1ccccc1)n1ccnc1	35
COC(=O)C(Cc1ccccc1)NC(=O)n1ccnc1 (centres undefined)	2070
O=C(Nc1cn(-c2cccc(F)c2)cn1)n1ccccc1=O	317
COC(=O)C(Cc1cccc(C(F)(F)F)c1)NC(=O)n1ccnc1 (centres undefined)	1100
O=C(Nc1cn(-c2cccc(C(F)(F)F)c2)cn1)n1ccccc1=O	11700
COC(=O)C(Cc1ccccc1)NC(=O)n1ccccc1=O (centres undefined)	2330
O=C(Nc1cn(-c2cccc(F)c2)cn1)ON1C(=O)CCC1=O	823
O=C(NCCc1cccc(C(F)(F)F)c1)n1ccnc1	483
COC(=O)C(Cc1cccc(F)c1)NC(=O)n1ccnc1 (centres undefined)	318
O=C(Nc1cn(-c2cccc(C(F)(F)F)c2)cn1)ON1C(=O)CCC1=O	13500
O=C(Nc1cn(-c2ccccc2)cn1)ON1C(=O)CCC1=O	927
